From publication PMC8208316 (Chemical Science, 2021) come the findings set out here.

Where “and” joins values, the source holds several entries; their conditions need not be identical. Equal values may be shown once.

Data set [1] relates to H9c2 cardiac myoblasts. The data set can be described thus: Protection from H2O2-mediated oxidative stress, CCK-8 viability assay. It is filed as cell-based, rat. Background: Tetrazolium assays rely on reduction of a dye to a coloured formazan, in cell work by metabolically active cells.
Another data set can be described thus: Kinetics of RSSH release. It is filed as physicochemical. To be noted: for half-life at 100 µM: phosphate buffered saline with MMTS (1 mM) as RSSH trap, pH 7.4; for phenol byproduct 4a–f yield: precursor 100 μM, MMTS 1 mM, pH 7.4 PBS containing DTPA, HPLC. Summed up:
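Test compound (100 μM) incubated at 37 °C with MMTS (1 mM) as RSSH trap in PBS (pH 7.4, 100 mM) containing DTPA (100 μM). Timed aliquots quenched with 0.1% formic acid and analysed by HPLC: precursor at 240 nm, phenol at 275 nm. First-order rate constants from single-exponential fits; average of three experiments.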

For data set [2], the system named is H9c2 cardiac myoblasts. The data set can be described thus: Intracellular sulfane sulfur detection using the SSP4 probe. It is filed as cell-based, rat. Summed up:
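H9c2 cells loaded with SSP4 (20 μM) plus CTAB (500 μM) for 20 min, then washed with serum-free medium. Test compound added at 0–200 μM. Plate-reader fluorescence (ex 482 nm, em 515 nm) read at set times over 3 h and normalised to the 0 μM value at each time. Mean ± SEM, n = 3 per group, three independent experiments.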

The test system of data set [3] is H9c2 cardiac myoblasts. As to the kind of experiment: Protection from H2O2-mediated oxidative stress, Sytox green viability assay. It is filed as cell-based, rat. To be noted: pretreatment 4 and 8 h, then H2O2 200 μM.
The nature of data set [4]: Decomposition of precursors in the presence of thiol. It is filed as physicochemical.
A short description of data set [5]: COS release in the presence of thiols by membrane inlet mass-spectrometry. It is filed as physicochemical. To be noted: 50 μM precursor, NAC 0.25 mM, PBS pH 7.4, 37 °C.
Where [6] appears, read: 10 equiv. MMTS, PBS pH 7.4, 100 mM, 37 °C.

As for `Oc1ccccc1` [phenol, reference compound], the “protection against H2O2-mediated toxicity (cell viability, CCK-8)” value (from here on “protection … (cell viability, CCK-8)”) in the data set on H9c2 cardiac myoblasts [1] (50 μM for 4 and 8 h, then H2O2 200 μM 2 h) is given as “no protective effect”.

Usually half-life stands for how long it takes for the measured level to halve. `COC(=O)C(NC(C)=O)C(C)(C)SSC(=O)Oc1ccc(C)cc1` (stereo not drawn) [1b] displayed a half-life at 100 µM in “Kinetics of RSSH release” of 2.28 ± 0.0667 h. In addition, in “Kinetics of RSSH release” (37 °C), the “phenol byproduct 4a–f yield” value stood at 93 ± 4%.

`COC(=O)C(CSSSCC(NC(C)=O)C(=O)OC)NC(C)=O` [N-Ac-OMe-Cys-(S)3, N-acetyl O-methyl cysteine trisulfide, reference compound]: the “SSP4 fluorescence signal in H9c2 cells compared with 1a” value in the data set with H9c2 cardiac myoblasts [2] is reported as “higher fluorescence signal”.

Consider `COC(=O)C(NC(C)=O)C(C)(C)SSC(=O)Oc1ccc(OC)cc1` (stereo not drawn) [1c], for which the half-life at 100 µM in “Kinetics of RSSH release” was determined as 2.45 ± 0.0333 h. Besides, in the data set “Kinetics of RSSH release” (37 °C), the “phenol byproduct 4a–f yield” value worked out at 92 ± 1%.

`COC(=O)C(NC(C)=O)C(C)(C)SSC(=O)Oc1ccc(F)cc1` (stereo not drawn) [1d]: in the data set “Kinetics of RSSH release”, the half-life at 100 µM was found to be 1.6 ± 0.05 h. The “phenol byproduct 4a–f yield” value in the data set “Kinetics of RSSH release” (37 °C) came to 96 ± 6%.

As for `COC(=O)C(NC(C)=O)C(C)(C)SSC(=O)Oc1ccccc1` (stereo not drawn) [1a], in “Kinetics of RSSH release” (setting [6]), the “k, disappearance of precursor (first-order)” value was 0.00539 min⁻¹ and the “k, formation of phenol (first-order)” value was 0.00533 min⁻¹. Also, the half-life at 100 µM in the data set “Kinetics of RSSH release” is 2.15 ± 0.0333 h. For the same compound, in the data set “Kinetics of RSSH release” (37 °C), the “phenol byproduct 4a–f yield” value is 92% and 92 ± 2%. For the same compound, in the data set on H9c2 cardiac myoblasts [2] (50 μM), the “SSP4 fluorescence signal (intracellular sulfane sulfur)” value was “did not observe a significant increase”. Also, the “SSP4 fluorescence intensity (intracellular sulfane sulfur)” value in the data set on H9c2 cardiac myoblasts [2] (100 and 200 μM, over 3 h) was “dose-dependent increases in fluorescence intensity”. Besides, the “protection against H2O2-mediated toxicity (Sytox)” value with H9c2 cardiac myoblasts [3] is “consistently shows protective effects”. Besides, the “protection … (cell viability, CCK-8)” value with H9c2 cardiac myoblasts [1] (pretreatment 5 μM for 8 h, then H2O2 200 μM) is on record as “shows protection”. Further, the “protection … (cell viability, CCK-8)” value in the data set on H9c2 cardiac myoblasts [1] (pretreatment 4 h (0–50 μM), then H2O2 200 μM 2 h) is recorded as “dose-dependent decrease of H2O2-induced toxicity”. Moreover, the “formation of byproduct 9a (indication of RSSH yield)” value in data set [4] (5 equiv. N-acetylcysteine methyl ester) amounted to 53%. In addition, the “COS production with respect to precursor 13” value in data set [5] is listed as “approximately 20%”.

Regarding `COC(=O)C(NC(C)=O)C(C)(C)SSC(=O)Oc1ccc(C#N)cc1` (stereo not drawn) [1f], the half-life at 100 µM in the data set “Kinetics of RSSH release” is 0.467 ± 0.0167 h. In addition, the “phenol byproduct 4a–f yield” value in “Kinetics of RSSH release” (37 °C) stood at 97 ± 2%.

For the compound `COC(=O)C(NC(C)=O)C(C)(C)SSC(=O)OCc1ccccc1` (stereo not drawn) [compound 8], the half-life at 100 µM in the data set “Kinetics of RSSH release” stood at 37.2 ± 1.57 h. In data set [4] (in the presence of thiol), the “decomposition rate in the presence of thiol with respect to 1a” value is reported as “about six times slower”. For the same compound, the “COS generation in the presence of NAC (comparison)” value in data set [5] is given as “slower COS generation”.
